{"source": "ChEMBL document CHEMBL1140168", "about": "“Phthalides from Pittosporum illicioides var. illicioides with inhibitory activity on superoxide generation and elastase release by neutrophils” (J Nat Prod, 2008)", "key": {"[1]": {"experiment": "Antiinflammatory activity in human neutrophils assessed as inhibition of fMLP/cytochalasin B-induced superoxide radical anion generation", "format": "functional, cell-based", "details": "Neutrophil", "summary_of_the_method": "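Neutrophils from healthy adult donors were isolated by dextran sedimentation, Ficoll Hypaque centrifugation and hypotonic RBC lysis, then kept in Ca2+-free HBSS pH 7.4 at 4 °C. Cells with 0.5 mg/mL ferricytochrome c and 1 mM Ca2+ were equilibrated 2 min at 37 °C and given compound for 5 min. CB 1 µg/mL was added 3 min before 100 nM fMLP (10 min). SOD-inhibitable A550 was read continuously.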"}, "[2]": {"experiment": "Antiinflammatory activity in human neutrophils assessed as inhibition of fMLP/Cytochalasin B-induced elastase release", "format": "functional, cell-based", "details": "Neutrophil", "summary_of_the_method": "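Elastase release (azurophilic degranulation) was measured in donor neutrophils (6 × 10^5/mL) with MeO-Suc-Ala-Ala-Pro-Val-p-nitroanilide substrate at 100 µM. Cells were equilibrated 2 min at 37 °C, then pretreated with compound for 5 min. Stimulation was with fMLP 100 nM plus cytochalasin B 0.5 µg/mL, and A405 was monitored continuously. IC50 came from concentration-dependent inhibition.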"}}, "data": [{"smiles": "COc1cc([C@@H]2OC[C@@H]3[C@H]2CO[C@H]3c2cc(OC)c(O)c(OC)c2)cc(OC)c1O", "values": [{"measurement": "IC50", "setting": "[1]", "value": 40.2, "unit": "µM"}, {"measurement": "IC50", "setting": "[2]", "value": "> 50", "unit": "µM"}]}, {"smiles": "CC[C@@H]1OC(=O)c2c1cc(OC)c(OC)c2O", "values": [{"measurement": "IC50", "setting": "[1]", "value": 13.7, "unit": "µM"}, {"measurement": "IC50", "setting": "[2]", "value": "> 50", "unit": "µM"}]}, {"smiles": "CC[C@@H]1OC(=O)c2c1cc(OC)c(OC)c2OC", "values": [{"measurement": "IC50", "setting": "[1]", "value": 17.6, "unit": "µM"}, {"measurement": "IC50", "setting": "[2]", "value": "> 50", "unit": "µM"}]}, {"smiles": "C/C=C1\\OC(=O)c2c1ccc(OC)c2O", "values": [{"measurement": "IC50", "setting": "[1]", "value": 45.3, "unit": "µM"}, {"measurement": "IC50", "setting": "[2]", "value": 38.6, "unit": "µM"}]}, {"smiles": "CC[C@H]1OC(=O)c2c1ccc(OC)c2O", "values": [{"measurement": "IC50", "setting": "[1]", "value": 21.2, "unit": "µM"}, {"measurement": "IC50", "setting": "[2]", "value": "> 50", "unit": "µM"}]}, {"smiles": "CC[C@@H]1OC(=O)c2c1ccc(OC)c2O", "values": [{"measurement": "IC50", "setting": "[1]", "value": 29.8, "unit": "µM"}, {"measurement": "IC50", "setting": "[2]", "value": "> 50", "unit": "µM"}]}, {"smiles": "C/C=C1\\OC(=O)c2c1ccc(OC)c2OC", "values": [{"measurement": "IC50", "setting": "[1]", "value": "> 50", "unit": "µM"}, {"measurement": "IC50", "setting": "[2]", "value": 33.9, "unit": "µM"}]}, {"smiles": "c1ccc2c(c1)[I+]c1ccccc1-2", "note": "[DIPHENYLENEIODONIUM]", "values": [{"measurement": "IC50", "setting": "[1]", "value": 1.7, "unit": "µM"}]}, {"smiles": "COc1cc2ccc(=O)oc2c(OC)c1OC", "note": "[FRAXIDIN METHYL ETHER]", "values": [{"measurement": "IC50", "setting": "[1]", "value": 48.6, "unit": "µM"}, {"measurement": "IC50", "setting": "[2]", "value": "> 50", "unit": "µM"}]}, {"smiles": "O=S(=O)(F)Cc1ccccc1", "note": "[PHENYLMETHYLSULFONYLFLUORIDE]", "values": [{"measurement": "IC50", "setting": "[2]", "value": 202, "unit": "µM"}]}, {"smiles": "COc1cc2ccc(=O)oc2cc1OC", "note": "[SCOPARONE]", "values": [{"measurement": "IC50", "setting": "[1]", "value": 41.4, "unit": "µM"}, {"measurement": "IC50", "setting": "[2]", "value": "> 50", "unit": "µM"}]}]}
